Active and inactive are the calls of the source. The rule behind the calls is not given here.
Columns and labels:
[1] = target: T1, Prostaglandin G/H synthase 1 (Mus musculus) (UniProt P22437); test: Activity at COX1 assessed as inhibition of arachidonic acid-induced PGE2 production in J774 cells at 10 uM; type: cell-based
T1 sequence (whole entry): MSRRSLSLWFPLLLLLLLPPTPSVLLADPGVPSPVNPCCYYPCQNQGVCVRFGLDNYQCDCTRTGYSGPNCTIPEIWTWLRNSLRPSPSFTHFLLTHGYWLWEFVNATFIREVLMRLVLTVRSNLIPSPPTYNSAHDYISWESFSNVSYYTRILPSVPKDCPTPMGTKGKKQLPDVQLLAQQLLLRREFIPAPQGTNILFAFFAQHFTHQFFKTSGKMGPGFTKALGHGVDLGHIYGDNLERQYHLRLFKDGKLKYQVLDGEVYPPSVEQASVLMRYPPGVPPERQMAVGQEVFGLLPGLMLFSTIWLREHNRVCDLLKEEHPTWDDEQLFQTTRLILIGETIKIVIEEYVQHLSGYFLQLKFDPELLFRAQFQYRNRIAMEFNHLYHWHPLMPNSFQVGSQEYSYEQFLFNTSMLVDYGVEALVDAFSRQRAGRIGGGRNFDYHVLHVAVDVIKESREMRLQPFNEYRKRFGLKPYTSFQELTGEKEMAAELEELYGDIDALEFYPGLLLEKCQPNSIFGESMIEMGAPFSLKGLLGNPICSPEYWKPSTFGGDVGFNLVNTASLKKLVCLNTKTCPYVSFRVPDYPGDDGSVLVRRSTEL
How it was run: (§1)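 Murine J774 macrophages were grown in DMEM with 10% FBS, adhered for 2 h at 37 °C, then switched to serum-free medium. Cells were pretreated with compound (0.01-100 µM, ethanol vehicle) for 15 min, then given 15 µM arachidonic acid for 30 min at 37 °C. Supernatant PGE2 was measured by radioimmunoassay. Triplicate wells; % inhibition vs control, mean of three experiments.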

[2] = target: T1, Prostaglandin G/H synthase 1 (Mus musculus); test: Activity at COX1 assessed as inhibition of arachidonic acid-induced PGE2 production in J774 cells; type: cell-based; how it was run: as §1
[3] = system: Mus musculus; test: Antiinflammatory activity in carrageenan-induced mouse paw edema; type: functional, organism-based
How it was run: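 Mice (18-20 g), lightly anesthetized with enflurane, were dosed 1 h before subplantar 1% carrageenan in the left footpad. Paw volume was read by hydroplethysmometer before injection and at 2, 4, 6, 24, 48 and 72 h. Edema was taken as the increase over basal volume.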

[4] = species: Mus musculus; test: Analgesic activity in mouse by formalin paw licking assay at 0-15 mins; type: functional, organism-based
How it was run: (§2)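 Mice (18-20 g) were dosed 1 h before intraplantar 5% formalin (10 µL), given under light enflurane anesthesia. A blinded observer scored paw licking in two phases: 0-15 min and 15-45 min.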

[5] = species: Mus musculus; test: Analgesic activity in Swiss mouse by acetic acid-induced writhing test; type: functional, organism-based
How it was run: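 Male mice (25-30 g) received 0.6% acetic acid intraperitoneally and were caged singly. Writhes were counted over 15 min, starting from the first writhing movement.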

[6] = species: Mus musculus; test: Analgesic activity in mouse by formalin paw licking assay at 15-45 mins; type: functional, organism-based; how it was run: as §2
[7] = system: Rattus norvegicus; test: Gastric damage in rat at 100 mg/kg, po by GI damage assay; type: functional
How it was run: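 Rats (120-140 g) were fasted 18 h with water allowed, then dosed orally at 100 mg/kg; a vehicle group was included, six rats per group. After 5 h, stomachs were excised under pentobarbital. A blinded observer summed lesion lengths in mm per stomach. Analysis: Kruskal-Wallis with Dunn's post-test.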

[8] = target: T1, Prostaglandin G/H synthase 1 (Mus musculus); test: Activity at COX1 assessed as inhibition of arachidonic acid-induced PGE2 production in J774 cells at 100 uM; type: cell-based; how it was run: as §1
[9] = target: T1, Prostaglandin G/H synthase 1 (Mus musculus); test: Activity at COX1 assessed as inhibition of arachidonic acid-induced PGE2 production in J774 cells at 0.1 uM; type: cell-based; how it was run: as §1
[10] = target: T1, Prostaglandin G/H synthase 1 (Mus musculus); test: Activity at COX1 assessed as inhibition of arachidonic acid-induced PGE2 production in J774 cells at 0.01 uM; type: cell-based; how it was run: as §1
[11] = target: T1, Prostaglandin G/H synthase 1 (Mus musculus); test: Activity at COX1 assessed as inhibition of arachidonic acid-induced PGE2 production in J774 cells at 1 uM; type: cell-based; how it was run: as §1
[12] = target: T2, Prostaglandin G/H synthase 2 (Mus musculus) (UniProt Q05769); test: Activity at COX2 assessed as inhibition of arachidonic acid-induced PGE2 production in LPS-stimulated J774 cells at 100 uM; type: cell-based
T2 sequence (whole entry): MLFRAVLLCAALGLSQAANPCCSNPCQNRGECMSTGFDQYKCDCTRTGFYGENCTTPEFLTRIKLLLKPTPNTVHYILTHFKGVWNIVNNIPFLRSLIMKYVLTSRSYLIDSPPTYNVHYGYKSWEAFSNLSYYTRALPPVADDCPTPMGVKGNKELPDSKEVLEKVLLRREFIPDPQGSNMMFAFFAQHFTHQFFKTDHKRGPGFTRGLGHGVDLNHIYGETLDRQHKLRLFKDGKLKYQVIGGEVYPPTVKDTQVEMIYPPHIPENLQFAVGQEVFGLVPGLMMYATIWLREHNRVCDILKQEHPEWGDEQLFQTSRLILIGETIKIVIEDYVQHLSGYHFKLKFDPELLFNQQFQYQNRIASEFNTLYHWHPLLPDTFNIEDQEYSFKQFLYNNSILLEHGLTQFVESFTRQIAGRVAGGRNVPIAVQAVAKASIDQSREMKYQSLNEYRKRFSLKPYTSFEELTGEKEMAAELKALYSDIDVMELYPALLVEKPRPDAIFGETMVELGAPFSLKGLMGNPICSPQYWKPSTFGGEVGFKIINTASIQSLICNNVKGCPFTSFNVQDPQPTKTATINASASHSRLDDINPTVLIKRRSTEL
How it was run: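 J774 cells were induced with S. typhosa LPS (10 µg/mL, 24 h) to express COX-2. Medium was replaced with fresh medium holding 15 µM arachidonic acid, with or without compound (0.01-100 µM, ethanol vehicle), for 30 min at 37 °C. Supernatant PGE2 was measured by radioimmunoassay. Triplicate wells; % inhibition vs control, mean of three experiments.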

SMILES | inhibition [1] | Activity [2] | inhibition [8] | Activity [1] | Activity [9] | Activity [10] | Activity [11] | Activity [8] | inhibition [12] | Activity [3] | Activity [4] | Activity [5] | Activity [6] | Activity [7]
Cc1c(CC(=O)O)c2cc(O)ccc2n1C1CCN(C)CC1 | – | – | – | inactive | inactive | inactive | inactive | inactive | – | – | – | – | – | –
COc1ccc2c(c1)c(CC(=O)O)c(C)n2C(=O)c1ccc(Cl)cc1 [INDOMETHACIN] | 75% | Dose-dependent effect | 88% | – | – | – | – | – | – | Active | – | – | – | 50 mm

Further lines, with some results ahead:

inhibition [1] | Activity [2] | inhibition [8] | Activity [1] | Activity [9] | Activity [10] | Activity [11] | Activity [8] | inhibition [12] | SMILES | Activity [3] | Activity [4] | Activity [5] | Activity [6] | Activity [7]
57% | Dose-dependent effect | 64% | – | – | – | – | – | – | COc1ccc2c(c1)c(CC(=O)O)c(C)n2C1CCN(C)CC1 | Active | inactive | Dose-dependent effect | Active | inactive
– | – | – | inactive | inactive | inactive | inactive | inactive | – | CCOC(=O)Cc1c(C)n(C2CCN(C)CC2)c2ccc(OC(C)=O)cc12 | – | – | – | – | –
37% | Dose-dependent effect | 58% | – | – | – | – | – | 24% | CCOC(=O)Cc1c(C)n(C2CCN(C)CC2)c2ccc(OC)cc12 | Active | inactive | Dose-dependent effect | Active | 0.6 mm

Reference: ChEMBL document CHEMBL1138850, “Synthesis of 2-methyl-3-indolylacetic derivatives as anti-inflammatory agents that inhibit preferentially cyclooxygenase 1 without gastric damage” (2006)
